The source made the active and inactive calls. The rule behind the calls is not given here.
System: not listed separately
Assay: (§1) Inhibition of chymotrypsin like activity of rabbit 20S proteasome using Suc-LLVY-AMC as substrate after 45 mins
Parameters: species or system Oryctolagus cuniculus
In short: (§2)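 Rabbit 20S proteasome (0.3 nM final) incubated with Suc-LLVY-AMC ([…] final) at 37 °C for 45 min in pH 7.5 buffer of 20 mM Tris, 1 mM DTT, 10% glycerol. Chymotrypsin-like activity was followed as substrate hydrolysis (AMC release), with and without test compound. Inhibition was taken relative to the no-compound control.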
`COc1ccc(OC)c(CC(=O)N[C@@H](CCCCN)C(=O)NNC(CC(=O)NCc2cc(OC)c(OC)c(OC)c2)C(F)(F)F)c1` (some centres undefined) showed an IC50 of 97 µM.
`COC(=O)[C@H](Cc1ccccc1)NC(=O)CC(NNC(=O)[C@H](CCCCN)NC(=O)Cc1cccc(Oc2ccccc2)c1)C(F)(F)F` (single isomer, unassigned; diastereomer 2) showed an IC50 of 5.9 µM.
`COc1cc(CNC(=O)CC(NNC(=O)[C@@H](N)CCCCNC(=O)OCc2ccccc2)C(F)(F)F)cc(OC)c1OC` (some centres undefined) gave an IC50 of 10.1 µM.
With `COC(=O)[C@H](Cc1ccccc1)NC(=O)CCNNC(=O)[C@H](CCCCNC(=O)OCc1ccccc1)NC(=O)Cc1cc(OC)ccc1OC` the IC50 was 3.6 µM.
`COC(=O)C(Cc1ccccc1)NC(=O)CCNNC(=O)C(CCCCNC(=O)OCc1ccccc1)NC(=O)OC(C)(C)C` (centres undefined) gave an IC50 of 48.5 µM.
In the case of `COC(=O)[C@H](Cc1ccccc1)NC(=O)CNNC(=O)C(CCCCNC(=O)OCc1ccccc1)NC(=O)Cc1cc(OC)ccc1OC` (some centres undefined), the IC50 is reported as 7.1 µM.
`COC(=O)[C@H](Cc1ccccc1)NC(=O)CC(NNC(=O)[C@H](CCCCN)NC(=O)Cc1cc(OC)ccc1OC)C(F)(F)F` (some centres undefined) showed an IC50 of 5.9 µM.
Compound `COC(=O)[C@H](Cc1ccccc1)NC(=O)CNNC(=O)C(CCCCNC(=O)OCc1ccccc1)NC(=O)OC(C)(C)C` (some centres undefined) has an IC50 of 11.8 µM.
`COc1cc(CNC(=O)CCNNC(=O)[C@H](CCCCNC(=O)OC(C)(C)C)NC(=O)OCC2c3ccccc3-c3ccccc32)cc(OC)c1OC` showed an IC50 of 6 µM.
Compound `COc1ccc(OC)c(CC(=O)NC(CCCCNC(=O)OC(C)(C)C)C(=O)NNCCC(=O)NCc2cc(OC)c(OC)c(OC)c2)c1` (centres undefined) has an IC50 of 31.4 µM.
`COc1cc(CNC(=O)CC(NNC(=O)[C@H](CCCCN)NC(=O)Cc2cccc(Oc3ccccc3)c2)C(F)(F)F)cc(OC)c1OC` (some centres undefined) showed an IC50 of 6.2 µM.
In the case of `COC(=O)[C@H](Cc1ccccc1)NC(=O)CCNNC(=O)[C@H](CCCCN)NC(=O)Cc1cc(OC)ccc1OC`, the IC50 is reported as 8.8 µM.
`COC(=O)C(Cc1ccccc1)NC(=O)CCNNC(=O)C(N)CCCCNC(=O)OCc1ccccc1` (centres undefined) showed an IC50 of 18.2 µM.
In the case of `COc1cc(CNC(=O)CCNNC(=O)C(CCCCNC(=O)OC(C)(C)C)NC(=O)Cc2cccc(Oc3ccccc3)c2)cc(OC)c1OC` (centres undefined), the IC50 is reported as 4.7 µM.
With `COC(=O)C(Cc1ccccc1)NC(=O)CCNNC(=O)C(CCCCNC(=O)OCc1ccccc1)NC(=O)Cc1cccc(Oc2ccccc2)c1` (centres undefined) the IC50 was 2.8 µM.
`COc1cc(CNC(=O)CCNNC(=O)C(CCCCN)NC(=O)Cc2cccc(Oc3ccccc3)c2)cc(OC)c1OC` (centres undefined) showed an IC50 of 3.3 µM.
Compound `COc1ccc(OC)c(CC(=O)NC(CCCCN)C(=O)NNCCC(=O)NCc2cc(OC)c(OC)c(OC)c2)c1` (centres undefined) has an IC50 of 11.8 µM.
Compound `COC(=O)[C@H](Cc1ccccc1)NC(=O)CC(NNC(=O)[C@H](CCCCN)NC(=O)Cc1cccc(Oc2ccccc2)c1)C(F)(F)F` (single isomer, unassigned; diastereomer 1) has an IC50 of 8.4 µM.
For `COC(=O)[C@H](Cc1ccccc1)NC(=O)CNNC(=O)C(CCCCNC(=O)OCc1ccccc1)NC(=O)Cc1cccc(Oc2ccccc2)c1` (some centres undefined), the IC50 was 1.1 µM.
In the case of `COC(=O)C(Cc1ccccc1)NC(=O)CCNNC(=O)C(CCCCN)NC(=O)Cc1cccc(Oc2ccccc2)c1` (centres undefined), the IC50 is reported as 1.4 µM.
In the case of `COC(=O)[C@H](Cc1ccccc1)NC(=O)CNNC(=O)C(CCCCN)NC(=O)Cc1cc(OC)ccc1OC` (some centres undefined), the IC50 is reported as 1 µM.
Compound `COC(=O)[C@H](Cc1ccccc1)NC(=O)CNNC(=O)C(CCCCN)NC(=O)Cc1cccc(Oc2ccccc2)c1` (some centres undefined) has an IC50 of 0.7 µM.

Species on record: Oryctolagus cuniculus
Assay: as §1
In short: as §2
For `COC(=O)[C@H](Cc1ccccc1)NC(=O)CC(NNC(=O)[C@H](CC(N)=O)NC(=O)Cc1cc(OC)ccc1OC)C(F)(F)F` (some centres undefined), the inhibition was “inactive”.
With `COc1ccc(OC)c(CC(=O)N[C@@H](CCCCNC(=O)OCc2ccccc2)C(=O)NNC(CC(=O)NCc2cc(OC)c(OC)c(OC)c2)C(F)(F)F)c1` (some centres undefined) the inhibition was “inactive”.
For `COc1ccc(C[C@H](N)C(=O)NNC(=O)CC(NNC(=O)OCc2ccccc2)C(F)(F)F)cc1OC` (some centres undefined), the inhibition was “inactive”.
In the case of `COc1ccc(C[C@H](NC(=O)OCC2c3ccccc3-c3ccccc32)C(=O)NNC(=O)CC(NNC(=O)OC(C)(C)C)C(F)(F)F)cc1OC` (some centres undefined), the inhibition is reported as “inactive”.
In the case of `COC(=O)[C@H](Cc1ccccc1)NC(=O)CC(NNC(=O)Cc1cc(OC)ccc1OC)C(F)(F)F` (some centres undefined), the inhibition is reported as “inactive”.
With `COc1ccc(C[C@H](NC(=O)Cc2cccc(Oc3ccccc3)c2)C(=O)NNC(=O)CC(NNC(=O)OC(C)(C)C)C(F)(F)F)cc1OC` (some centres undefined) the inhibition was “inactive”.
With `COc1cc(CNC(=O)CC(NNC(=O)[C@H](CC(N)=O)NC(=O)OC(C)(C)C)C(F)(F)F)cc(OC)c1OC` (some centres undefined) the inhibition was “inactive”.
For `COc1ccc(C[C@H](NC(=O)Cc2cccc(Oc3ccccc3)c2)C(=O)NNC(=O)CC(NNC(=O)OCc2ccccc2)C(F)(F)F)cc1OC` (some centres undefined), the inhibition was “inactive”.

Species on record: Oryctolagus cuniculus
Assay: Inhibition of chymotrypsin like activity of rabbit 20S proteasome using Suc-LLVY-AMC as substrate at 100 uM after 45 mins relative to control
In short: as §2
With `COc1ccc(C[C@H](NC(=O)OCC2c3ccccc3-c3ccccc32)C(=O)NNC(=O)CC(NNC(=O)OCc2ccccc2)C(F)(F)F)cc1OC` (some centres undefined) the fold change (FC) was 3.6.
In the case of `COc1cc(CNC(=O)CC(NNC(=O)[C@H](CCCCNC(=O)OCc2ccccc2)NC(=O)OC(C)(C)C)C(F)(F)F)cc(OC)c1OC` (some centres undefined), the inhibition is reported as 35%.
`COC(=O)[C@H](Cc1ccccc1)NC(=O)CC(NNC(=O)[C@H](CCCCNC(=O)OCc1ccccc1)NC(=O)Cc1cc(OC)ccc1OC)C(F)(F)F` (some centres undefined) showed an inhibition of 30%.
Compound `COC(=O)[C@H](Cc1ccccc1)NC(=O)CC(NNC(=O)[C@H](CC(N)=O)NC(=O)OC(C)(C)C)C(F)(F)F` (some centres undefined) has an inhibition of 30%.

From ChEMBL document CHEMBL3085668, “α- and β-hydrazino acid-based pseudopeptides inhibit the chymotrypsin-like activity of the eukaryotic 20S proteasome” (Eur J Med Chem, 2013)
